Results on one compound are retold here after ChEMBL document CHEMBL5625176, “Immunosuppressive effects of new thiophene-based KV1.3 inhibitors” (Eur J Med Chem, 2023).

As a reminder, the inhibition is the relative decrease from the control value, in per cent. As usually defined, the IC50 is the midpoint of a concentration-inhibition curve.

Data set [1] has as its target hERG (KCNH2) (Homo sapiens, UniProt Q12809). As to the kind of experiment: Inhibition of hERG overexpressed in HEK293 cells at 5 uM relative to control. In kind it is toxicity, cell-based. To be noted: HEK293 cells overexpressing hERG. (In general: Block of hERG is tested as a sign of cardiac risk.)
Data set [2] concerns the target Potassium voltage-gated channel subfamily A member 5 (Homo sapiens) (UniProt P22460). The data set is described as follows: Inhibition of Kv1.5 (unknown origin) expressed in Xenopus laevis Oocyte cells by electrophysiological recordings relative to control. The class given is cell-based. The note with it: concentration not given here. An outline of the steps: (§1)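 Kv1.x cRNA expressed in defolliculated Xenopus oocytes and recorded by two-electrode voltage clamp 1–4 days after injection, at 18–22 °C in ND96 pH 7.5. 1 s pulses, analysed at 0 mV. Compounds applied at rising concentrations with ≤0.5% DMSO, and current inhibition relative to control fitted with the Hill equation.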

The target in data set [3] is T1, Potassium voltage-gated channel subfamily A member 3 (Homo sapiens, UniProt P22001). The data set is described as follows: Selectivity ratio of IC50 for inhibition of human Kv1.3 expressed in mouse LTK- cells to IC50 for inhibition of human Kv1.3 expressed in Xenopus laevis Oocyte cells. The class given is cell-based.
T1 sequence (P22001 whole entry): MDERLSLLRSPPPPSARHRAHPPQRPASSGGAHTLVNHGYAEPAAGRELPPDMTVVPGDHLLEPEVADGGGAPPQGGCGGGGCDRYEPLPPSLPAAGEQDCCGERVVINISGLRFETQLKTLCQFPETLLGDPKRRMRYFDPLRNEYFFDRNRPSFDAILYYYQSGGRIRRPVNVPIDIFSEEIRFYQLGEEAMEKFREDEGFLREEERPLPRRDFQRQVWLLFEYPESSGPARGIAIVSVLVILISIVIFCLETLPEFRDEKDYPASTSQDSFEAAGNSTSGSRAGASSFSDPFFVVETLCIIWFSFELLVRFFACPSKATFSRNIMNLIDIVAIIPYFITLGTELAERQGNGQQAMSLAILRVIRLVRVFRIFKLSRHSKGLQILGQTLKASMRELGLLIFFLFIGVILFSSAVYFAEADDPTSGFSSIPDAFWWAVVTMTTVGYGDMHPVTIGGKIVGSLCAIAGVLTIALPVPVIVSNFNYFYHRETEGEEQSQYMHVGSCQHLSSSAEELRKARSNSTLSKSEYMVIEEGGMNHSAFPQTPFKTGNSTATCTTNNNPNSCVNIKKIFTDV
Data set [4] concerns the target Potassium voltage-gated channel subfamily A member 6 (Homo sapiens) (UniProt P17658). The data set is described as follows: Inhibition of Kv1.6 (unknown origin) expressed in Xenopus laevis Oocyte cells by electrophysiological recordings relative to control. In kind it is cell-based. To be noted: concentration not given here. An outline of the steps:
as §1

In data set [5] the target is T1, Potassium voltage-gated channel subfamily A member 3. As to the kind of experiment: Inhibition of Kv1.3 in human PBMC derived PHA-activated T-lymphocytes assessed as reduction in intracellular calcium level at 5 uM incubated for 2 hrs by Fluo-4 Ca2+ based flow cytometric analysis relative to control. To be noted: T-lymphocyte. In kind it is cell-based. The procedure, abridged:
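PBMC activated 5 days with PHA, then given compounds at 5 μM for 2 h. Scraped and loaded with Fluo-4 (2 μM) plus anti-CD3-APC at 37 °C for 1 h, washed, and held 30 min at 37 °C with compound (5 μM) before flow cytometry. Fluo-4 MFI of the CD3⁺ gate, 3 replicates, normalized to untreated control; n = 4.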

Data set [6] has as its target Potassium voltage-gated channel subfamily A member 4 (Homo sapiens) (UniProt P22459). As to the kind of experiment: Inhibition of Kv1.4 (unknown origin) expressed in Xenopus laevis Oocyte cells by electrophysiological recordings relative to control. To be noted: concentration not given here. The class given is cell-based. An outline of the steps:
as §1

Data set [7] has as its system T-cell. As to the kind of experiment: Induction of cell cycle arrest at G0/G1 phase in human PBMC derived PHA-activated T-lymphocytes assessed as reduction S phase cells at 30 uM measured after 5 days by flow cytometric analysis. In kind it is functional, cell-based. To be noted: time 5.0 day. An outline of the steps:
(§2)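 PHA-activated PBMC exposed to compounds (30 μM) for 5 days in RPMI/10% heat-inactivated calf serum/2 mM L-glutamine, scraped off and incubated 1 h at 4 °C in the dark. Cell cycle read by flow cytometry and scored as G0/G1 versus cycling (S+G2/M) percentage. Mean ± SD of 3 experiments; unpaired t-test against untreated cells.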

Data set [8] has as its target T1, Potassium voltage-gated channel subfamily A member 3. As to the kind of experiment: Inhibition of human Kv1.3 expressed in Xenopus laevis Oocyte cells at 10 uM by manual patch clamp method relative to control. The class given is cell-based. An outline of the steps: (§3)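 Human Kv1.3 cRNA injected into defolliculated Xenopus oocytes. Two-electrode voltage clamp 1–4 days later at 18–22 °C in ND96 (pH 7.5). Currents evoked by 1 s depolarizations, with inhibition read at the 0 mV step. Compounds from DMSO stock at ≤0.5% DMSO, either single 10 μM or rising concentrations fitted with the Hill equation for IC50.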

In data set [9] the target is Potassium voltage-gated channel subfamily A member 2 (Homo sapiens, UniProt P16389). As to the kind of experiment: Inhibition of Kv1.2 (unknown origin) expressed in Xenopus laevis Oocyte cells by electrophysiological recording. In kind it is cell-based. An outline of the steps: as §1
Potassium voltage-gated channel subfamily A member 2, sequence (P16389 whole entry): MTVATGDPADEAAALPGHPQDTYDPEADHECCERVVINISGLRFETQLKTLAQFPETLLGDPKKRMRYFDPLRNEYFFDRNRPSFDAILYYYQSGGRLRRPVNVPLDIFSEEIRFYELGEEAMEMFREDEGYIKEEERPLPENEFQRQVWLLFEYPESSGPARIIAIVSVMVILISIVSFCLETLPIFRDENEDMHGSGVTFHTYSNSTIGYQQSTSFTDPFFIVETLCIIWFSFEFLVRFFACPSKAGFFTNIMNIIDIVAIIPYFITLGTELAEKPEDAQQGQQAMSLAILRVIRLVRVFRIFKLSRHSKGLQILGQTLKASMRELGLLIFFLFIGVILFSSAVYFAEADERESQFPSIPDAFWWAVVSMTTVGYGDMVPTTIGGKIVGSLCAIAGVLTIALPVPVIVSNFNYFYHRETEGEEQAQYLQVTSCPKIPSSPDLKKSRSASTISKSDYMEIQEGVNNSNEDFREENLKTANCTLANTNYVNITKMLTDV
Data set [10] can be described thus: Stability of compound in PBS at pH 7.4 measured for >=120 hrs by HPLC analysis. In kind it is physicochemical. The note with it: buffer, pH 7.4, 120 h. The procedure, abridged:
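Aqueous stability: 10 mM DMSO stock diluted to a final 50 μM in PBS pH 7.4 with 20% MeCN and 0.5% DMSO, filtered, held at 37 °C. UPLC (BEH C18, 280 nm) injections every 4 h for the first 24 h, then every 8 h. Analyte AUC plotted against time; triplicates.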

Data set [11] relates to T-cell. As to the kind of experiment: Induction of cell cycle arrest at G0/G1 phase in human PBMC derived PHA-activated T-lymphocytes assessed as reduction G2/M phase cells at 30 uM measured after 5 days by flow cytometric analysis. The class given is functional, cell-based. To be noted: time 5.0 day. An outline of the steps:
as §2
(In general: Flow cytometry measures light scatter and fluorescence of single cells or particles in a stream.)

Data set [12] addresses T1, Potassium voltage-gated channel subfamily A member 3. As to the kind of experiment: Inhibition of human Kv1.3 expressed in Xenopus laevis Oocyte cells by Electrophysiology recording. In kind it is cell-based. The procedure, abridged:
as §3

For data set [13] the target is unchanged. The data set is described as follows: Inhibition of human Kv1.3 expressed in mouse LTK- cells by manual patch clamp electrophysiological recording. In kind it is cell-based. The procedure, abridged:
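Mouse Ltk⁻ fibroblasts in DMEM/10% horse serum transiently transfected with hKv1.3 plasmid plus eGFP marker, and recorded 24 h later. Whole-cell patch clamp at 20–23 °C. Compounds diluted from DMSO stocks with final DMSO ≤0.1%, with 0.1% DMSO as vehicle control. Normalized current plotted against concentration and fitted with the Hill equation for IC50; mean ± SEM, n = cells.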

For data set [14], the target named is Potassium voltage-gated channel subfamily A member 1 (Homo sapiens, UniProt Q09470). The data set is described as follows: Inhibition of Kv1.1 (unknown origin) expressed in Xenopus laevis Oocyte cells by electrophysiological recording. In kind it is cell-based. The procedure, abridged: as §1
Potassium voltage-gated channel subfamily A member 1, sequence (Q09470 whole entry): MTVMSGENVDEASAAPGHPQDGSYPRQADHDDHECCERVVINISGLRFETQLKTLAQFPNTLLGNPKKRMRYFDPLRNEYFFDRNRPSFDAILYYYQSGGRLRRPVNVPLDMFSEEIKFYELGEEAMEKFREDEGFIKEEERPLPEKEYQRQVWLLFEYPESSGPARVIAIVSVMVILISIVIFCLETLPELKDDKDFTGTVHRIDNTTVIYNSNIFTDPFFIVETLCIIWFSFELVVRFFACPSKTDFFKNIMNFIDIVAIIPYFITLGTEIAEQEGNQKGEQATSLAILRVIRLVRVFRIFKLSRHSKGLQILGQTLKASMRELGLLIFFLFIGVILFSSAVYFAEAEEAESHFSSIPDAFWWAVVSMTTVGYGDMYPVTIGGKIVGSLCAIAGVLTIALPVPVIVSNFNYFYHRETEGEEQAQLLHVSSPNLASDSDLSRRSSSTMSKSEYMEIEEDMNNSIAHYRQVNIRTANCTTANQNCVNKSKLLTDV
In data set [15] the test system is T-cell line. The data set is described as follows: Cytotoxicity against human PBMC derived PHA-activated T-lymphocytes assessed as effect on total cell number at 30 uM incubated for 5 days by bright-field microscopic analysis. In kind it is toxicity, cell-based. The note with it: 120 h, time 5 day. The procedure, abridged: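 Ficoll-purified PBMC at 1.5 × 10⁶ cells/mL in RPMI/10% heat-inactivated serum/2 mM L-glutamine, stimulated with PHA-L 240 ng/mL and exposed to compounds (30 μM) for 5 days. Cells then counted to give total cell number.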

Data set [16] deals with T-cell line. As to the kind of experiment: Cytotoxicity against human PBMC derived PHA-activated T-lymphocytes assessed as effect on cell viability by trypan blue staining based analysis. In kind it is toxicity. To be noted: 30 µM. The procedure, abridged:
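PBMC purified by Ficoll gradient with red-cell lysis, seeded at 1.5 × 10⁶ cells/mL in RPMI with 10% heat-inactivated serum and 2 mM L-glutamine. Activated with PHA-L 240 ng/mL alongside compounds at 30 μM. Viability of treated versus untreated cells judged by trypan blue staining.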

The target of data set [17] is T1, Potassium voltage-gated channel subfamily A member 3. The data set is described as follows: Inhibition of Kv1.3 (unknown origin) expressed in human PBMC derived PHA-activated T-lymphocyte cells assessed as reduction in total outward potassium current at 5 uM by patch clamp electrophysiology method. In kind it is cell-based. The procedure, abridged:
(§4)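 Whole-cell recording on PBMC stimulated 5 days with PHA-L (240 ng/mL); about 90% of cells CD3⁺. Large cells chosen; cells with currents ≤500–600 pA discarded. Bath in mM: 130 NaCl, 5 KCl, 2 CaCl₂, 2 MgCl₂, 10 HEPES, 5 glucose, pH 7.4; pipette KF-based with 11 EGTA, pH 7.2. Leak-subtracted two-step outward K⁺ current. Single concentration 5 μM, or 0.05 nM–50 μM for curves; peak normalized to control.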
(In patch-clamp work, channel activity is measured electrically.)

Data set [18] deals with T-cell. The data set is described as follows: Inhibition of human PBMC derived PHA-activated T-lymphocytes activation assessed as inhibition of colony formation by measuring reduction in colony forming units at 30 uM incubated for 5 days by bright-field microscopic analysis. To be noted: time 5.0 day. In kind it is functional, cell-based. An outline of the steps: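 PBMC at 1.5 × 10⁶ cells/mL treated with compounds (30 μM) together with PHA-L (240 ng/mL) for 5 days in RPMI with 10% heat-inactivated bovine calf serum and 2 mM L-glutamine. After medium removal, wells imaged by bright-field microscopy at 2× and colonies (CFU) counted. Mean ± SD of 3 experiments.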

A short description of data set [19]: Thermodynamic solubility of the compound at pH 7.4 incubated for 24 hrs under shaking condition by HPLC analysis. The note with it: buffer, read-out: Therm_solubility. In kind it is physicochemical. An outline of the steps: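 Supernatant diluted 1:2 or 1:10 in 0.1% TFA/MeCN 1:1 and quantified by reversed-phase UPLC at 290 nm against a 7-point calibration (1–100 μM). Mean of two independent experiments, in μM.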

In data set [20] the target is T1, Potassium voltage-gated channel subfamily A member 3. As to the kind of experiment: Inhibition of Kv1.3 (unknown origin) expressed in PBMC derived PHA-activated T-lymphocyte cells incubated for 5 days by manual patch clamp method. In kind it is cell-based. An outline of the steps: as §4

Values after ≈ are worked out from the molar mass of the structure shown. Active and inactive are the calls of the source. The calls are words filed in the database; no cut-off is given here.

hERG (KCNH2), sequence (Q12809 whole entry): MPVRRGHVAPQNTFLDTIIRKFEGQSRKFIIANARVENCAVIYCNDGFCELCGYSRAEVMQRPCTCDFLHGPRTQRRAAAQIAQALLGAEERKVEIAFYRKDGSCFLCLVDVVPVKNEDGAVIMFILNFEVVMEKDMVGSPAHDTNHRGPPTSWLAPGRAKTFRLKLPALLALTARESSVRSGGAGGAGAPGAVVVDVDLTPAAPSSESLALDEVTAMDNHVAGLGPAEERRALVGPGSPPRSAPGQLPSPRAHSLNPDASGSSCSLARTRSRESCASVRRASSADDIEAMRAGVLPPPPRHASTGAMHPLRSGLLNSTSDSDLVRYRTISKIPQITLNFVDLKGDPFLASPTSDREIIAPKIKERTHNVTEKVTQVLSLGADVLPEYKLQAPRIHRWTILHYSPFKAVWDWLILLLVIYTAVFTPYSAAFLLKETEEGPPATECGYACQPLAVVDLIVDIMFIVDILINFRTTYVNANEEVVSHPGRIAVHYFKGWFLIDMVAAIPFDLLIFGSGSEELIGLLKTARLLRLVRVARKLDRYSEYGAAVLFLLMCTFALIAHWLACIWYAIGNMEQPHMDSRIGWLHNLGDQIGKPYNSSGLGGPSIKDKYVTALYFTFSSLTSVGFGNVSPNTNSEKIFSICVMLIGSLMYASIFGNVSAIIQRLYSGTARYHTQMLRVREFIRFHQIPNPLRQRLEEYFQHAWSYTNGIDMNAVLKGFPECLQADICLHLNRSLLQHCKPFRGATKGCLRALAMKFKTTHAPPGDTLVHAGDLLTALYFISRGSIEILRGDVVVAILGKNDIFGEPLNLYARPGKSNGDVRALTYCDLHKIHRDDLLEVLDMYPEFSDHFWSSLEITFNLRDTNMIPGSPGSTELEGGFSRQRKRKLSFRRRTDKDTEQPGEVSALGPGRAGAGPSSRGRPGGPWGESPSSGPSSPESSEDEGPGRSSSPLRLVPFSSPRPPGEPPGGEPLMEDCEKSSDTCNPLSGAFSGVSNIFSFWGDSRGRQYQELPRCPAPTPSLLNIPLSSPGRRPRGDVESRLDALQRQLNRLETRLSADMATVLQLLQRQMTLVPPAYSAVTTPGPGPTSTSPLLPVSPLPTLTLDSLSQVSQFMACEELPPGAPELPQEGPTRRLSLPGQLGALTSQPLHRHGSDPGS
Potassium voltage-gated channel subfamily A member 4 (Homo sapiens), sequence (P22459 whole entry): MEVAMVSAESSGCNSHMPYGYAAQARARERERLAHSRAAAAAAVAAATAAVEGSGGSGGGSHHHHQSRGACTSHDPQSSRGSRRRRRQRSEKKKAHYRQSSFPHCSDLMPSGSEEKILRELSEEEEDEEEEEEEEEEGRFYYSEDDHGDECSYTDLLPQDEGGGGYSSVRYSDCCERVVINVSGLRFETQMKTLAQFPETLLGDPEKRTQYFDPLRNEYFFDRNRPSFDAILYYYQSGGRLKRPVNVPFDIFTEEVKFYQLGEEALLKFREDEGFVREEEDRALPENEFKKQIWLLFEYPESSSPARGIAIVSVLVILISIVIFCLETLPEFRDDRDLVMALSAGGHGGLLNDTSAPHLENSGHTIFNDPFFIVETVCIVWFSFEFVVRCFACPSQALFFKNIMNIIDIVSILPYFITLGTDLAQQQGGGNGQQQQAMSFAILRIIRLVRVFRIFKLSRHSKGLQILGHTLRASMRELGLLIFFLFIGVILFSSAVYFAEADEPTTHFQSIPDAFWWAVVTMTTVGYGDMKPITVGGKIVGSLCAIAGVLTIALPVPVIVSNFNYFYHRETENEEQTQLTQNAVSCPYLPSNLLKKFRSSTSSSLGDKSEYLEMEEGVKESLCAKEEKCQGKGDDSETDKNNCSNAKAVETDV
Potassium voltage-gated channel subfamily A member 6 (Homo sapiens), sequence (P17658 whole entry): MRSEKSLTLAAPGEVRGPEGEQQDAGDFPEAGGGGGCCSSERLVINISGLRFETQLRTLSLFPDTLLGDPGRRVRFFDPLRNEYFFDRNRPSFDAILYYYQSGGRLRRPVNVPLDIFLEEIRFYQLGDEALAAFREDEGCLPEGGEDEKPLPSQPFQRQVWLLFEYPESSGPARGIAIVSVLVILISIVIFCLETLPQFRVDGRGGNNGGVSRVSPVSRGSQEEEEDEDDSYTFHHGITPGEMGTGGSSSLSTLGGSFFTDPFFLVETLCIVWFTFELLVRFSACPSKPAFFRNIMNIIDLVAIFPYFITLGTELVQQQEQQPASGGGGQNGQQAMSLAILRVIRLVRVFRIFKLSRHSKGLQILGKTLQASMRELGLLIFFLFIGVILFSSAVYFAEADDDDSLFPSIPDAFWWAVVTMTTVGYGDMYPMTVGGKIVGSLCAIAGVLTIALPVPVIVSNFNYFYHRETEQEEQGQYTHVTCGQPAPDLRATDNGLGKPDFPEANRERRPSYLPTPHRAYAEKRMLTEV
Potassium voltage-gated channel subfamily A member 5 (Homo sapiens), sequence (P22460 whole entry): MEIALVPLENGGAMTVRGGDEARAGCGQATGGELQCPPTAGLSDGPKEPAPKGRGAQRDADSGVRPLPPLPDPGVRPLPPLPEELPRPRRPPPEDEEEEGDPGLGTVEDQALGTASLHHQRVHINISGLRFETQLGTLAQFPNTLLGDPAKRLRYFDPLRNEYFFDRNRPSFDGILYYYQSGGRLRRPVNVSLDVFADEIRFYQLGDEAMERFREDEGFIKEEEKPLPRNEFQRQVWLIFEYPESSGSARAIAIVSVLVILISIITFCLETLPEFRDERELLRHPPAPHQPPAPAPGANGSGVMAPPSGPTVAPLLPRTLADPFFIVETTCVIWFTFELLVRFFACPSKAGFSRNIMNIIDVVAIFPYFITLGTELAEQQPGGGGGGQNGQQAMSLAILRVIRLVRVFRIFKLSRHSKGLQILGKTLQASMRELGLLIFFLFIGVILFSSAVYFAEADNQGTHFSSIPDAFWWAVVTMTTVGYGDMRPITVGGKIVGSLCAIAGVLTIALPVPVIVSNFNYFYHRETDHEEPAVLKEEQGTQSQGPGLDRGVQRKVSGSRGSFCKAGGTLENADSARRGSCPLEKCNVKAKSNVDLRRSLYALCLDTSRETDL

As for `CCCNC(=O)O[C@H]1CC[C@@](CNC(=O)c2ccccc2OC)(c2ccsc2)CC1`, the inhibition at 5 µM in [1] was found to be 21%. For the same compound, the inhibition in data set [2] was 11.4%; in data set [4], -1.1%; in data set [5], 27%; in data set [6] it was 6.4%; in data set [8], 90.7%. In data set [3], the Ratio IC50 was less than 2. Moreover, the result in data set [7] and in [11] was Active. Moreover, the IC50 in [9] stood at 0.308 µM; in data set [12], 0.136 µM; in [13], 0.23 µM; in [14], 0.124 µM; in data set [20], 0.0261 µM. Moreover, the Stability entry in [10] is recorded as “Stable”. The Activity entry in data set [15] and in data set [16] was “Non-Toxic” throughout. Further, the inhibition result in data set [17] and in data set [18] was “Active” in each case. The solubility thermodynamic at 24 h in data set [19] was 22 µM (≈ 9.47 µg/mL).
